Columns and labels:
OVCAR-3 = assay: Growth inhibition of human OVCAR-3 cells after 48 hrs by sulforhodamine B assay; assay type: functional; conditions: OVCAR-3, 48 h
Method in brief: (§1)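 NCI screen panel. Five 10-fold concentrations from 10^-4 to 10^-8 M. Exposure for the last 48 h of a 72 h incubation. Growth estimated by sulforhodamine B protein assay. GI50 is the concentration giving 50% growth inhibition. Where that level was not reached or was exceeded, the value is given as above or below the highest or lowest concentration tested.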

HOP-62 = assay: Growth inhibition of human HOP62 cells after 48 hrs by sulforhodamine B assay; assay type: functional; conditions: HOP-62, 48 h; method in brief: as §1
DU-145 = assay: Growth inhibition of human DU145 cells after 48 hrs by sulforhodamine B assay; assay type: functional; conditions: DU-145, 48 h; method in brief: as §1
SF-539 = assay: Growth inhibition of human SF539 cells after 48 hrs by sulforhodamine B assay; assay type: functional; conditions: SF-539, 48 h; method in brief: as §1
MCF7 = assay: Growth inhibition of human MCF7 cells after 48 hrs by sulforhodamine B assay; assay type: functional; conditions: MCF7, 48 h; method in brief: as §1
IGROV-1 = assay: Growth inhibition of human IGROV1 cells after 48 hrs by sulforhodamine B assay; assay type: functional; conditions: IGROV-1, 48 h; method in brief: as §1
BT-549 = assay: Growth inhibition of human BT549 cells after 48 hrs by sulforhodamine B assay; assay type: functional; conditions: BT-549, 48 h; method in brief: as §1
HCT-15 = assay: Growth inhibition of human HCT15 cells after 48 hrs by sulforhodamine B assay; assay type: functional; conditions: HCT-15, 48 h; method in brief: as §1
SF-268 = assay: Growth inhibition of human SF268 cells after 48 hrs by sulforhodamine B assay; assay type: functional; conditions: SF-268, 48 h; method in brief: as §1
SW-620 = assay: Growth inhibition of human SW620 cells after 48 hrs by sulforhodamine B assay; assay type: functional; conditions: SW-620, 48 h
Method in brief: (§2)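 NCI in vitro panel screen. Compounds tested at five 10-fold dilutions, 10^-4 to 10^-8 M. Cells in 96-well plates were exposed for the last 48 h of a 72 h incubation. Viability/growth was read by sulforhodamine B protein assay. GI50 is the concentration giving 50% growth inhibition. Values beyond the tested range are reported as greater or less than the maximum or minimum concentration.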

UACC-62 = assay: Growth inhibition of human UACC62 cells after 48 hrs by sulforhodamine B assay; assay type: functional; conditions: UACC-62, 48 h; method in brief: as §2
M14 = assay: Growth inhibition of human M14 cells after 48 hrs by sulforhodamine B assay; assay type: functional; conditions: M14, 48 h; method in brief: as §1
OVCAR-4 = assay: Growth inhibition of human OVCAR4 cells after 48 hrs by sulforhodamine B assay; assay type: functional; conditions: OVCAR-4, 48 h; method in brief: as §1
KM12 = assay: Growth inhibition of human KM12 cells after 48 hrs by sulforhodamine B assay; assay type: functional; conditions: KM12, 48 h; method in brief: as §1
PC-3 = assay: Growth inhibition of human PC3 cells after 48 hrs by sulforhodamine B assay; assay type: functional; conditions: PC-3, 48 h; method in brief: as §1
LOX IMVI = assay: Growth inhibition of human LOXIMVI cells after 48 hrs by sulforhodamine B assay; assay type: functional; method in brief: as §1
K562 = assay: Growth inhibition of human K562 cells after 48 hrs by sulforhodamine B assay; assay type: functional; conditions: K562, 48 h; method in brief: as §1
U-251 = assay: Growth inhibition of human U251 cells after 48 hrs by sulforhodamine B assay; assay type: functional; conditions: U-251, 48 h; method in brief: as §2
MDA-MB-435 = assay: Growth inhibition of human MDA-MB-435 cells after 48 hrs by sulforhodamine B assay; assay type: functional; conditions: MDA-MB-435, 48 h; method in brief: as §1
NCI-H322M = assay: Growth inhibition of human NCI-H322M cells after 48 hrs by sulforhodamine B assay; assay type: functional; method in brief: as §1
SNB-75 = assay: Growth inhibition of human SNB75 cells after 48 hrs by sulforhodamine B assay; assay type: functional; conditions: SNB-75, 48 h; method in brief: as §2
OVCAR-8 = assay: Growth inhibition of human OVCAR8 cells after 48 hrs by sulforhodamine B assay; assay type: functional; conditions: OVCAR-8, 48 h; method in brief: as §1
HL-60(TB) = assay: Growth inhibition of human HL-60(TB) cells after 48 hrs by sulforhodamine B assay; assay type: functional; conditions: HL-60, 48 h
Method in brief: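 NCI 60-cell-line screen protocol: cells exposed to compound at five 10-fold dilutions from 10^-4 to 10^-8 M for the last 48 h of a 72 h incubation. Sulforhodamine B protein assay estimated viability/growth. GI50 (50% growth inhibition) derived; where not reached or exceeded, reported as greater or less than the highest or lowest concentration tested.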

HOP-92 = assay: Growth inhibition of human HOP92 cells after 48 hrs by sulforhodamine B assay; assay type: functional; conditions: HOP-92, 48 h; method in brief: as §1
SK-MEL-5 = assay: Growth inhibition of human SK-MEL-5 cells after 48 hrs by sulforhodamine B assay; assay type: functional; conditions: SK-MEL-5, 48 h; method in brief: as §1
UO-31 = assay: Growth inhibition of human UO31 cells after 48 hrs by sulforhodamine B assay; assay type: functional; conditions: UO-31, 48 h; method in brief: as §2
786-0 = assay: Growth inhibition of human 786-0 cells after 48 hrs by sulforhodamine B assay; assay type: functional; conditions: 786-0, 48 h; method in brief: as §1
COLO 205 = assay: Growth inhibition of human COLO205 cells after 48 hrs by sulforhodamine B assay; assay type: functional; conditions: COLO 205, 48 h; method in brief: as §1
SK-MEL-28 = assay: Growth inhibition of human SK-MEL-28 cells after 48 hrs by sulforhodamine B assay; assay type: functional; conditions: SK-MEL-28, 48 h; method in brief: as §1
Malme-3M = assay: Growth inhibition of human MALME-3M cells after 48 hrs by sulforhodamine B assay; assay type: functional; method in brief: as §1
T47D = assay: Growth inhibition of human T47D cells after 48 hrs by sulforhodamine B assay; assay type: functional; method in brief: as §2
HCT-116 = assay: Growth inhibition of human HCT116 cells after 48 hrs by sulforhodamine B assay; assay type: functional; conditions: HCT-116, 48 h; method in brief: as §1
SK-OV-3 = assay: Growth inhibition of human SKOV3 cells after 48 hrs by sulforhodamine B assay; assay type: functional; conditions: SK-OV-3, 48 h; method in brief: as §1
SNB-19 = assay: Growth inhibition of human SNB19 cells after 48 hrs by sulforhodamine B assay; assay type: functional; conditions: SNB-19, 48 h; method in brief: as §2
NCI-H460 = assay: Growth inhibition of human NCI-H460 cells after 48 hrs by sulforhodamine B assay; assay type: functional; conditions: NCI-H460, 48 h; method in brief: as §1
SN12C = assay: Growth inhibition of human SN12C cells after 48 hrs by sulforhodamine B assay; assay type: functional; method in brief: as §2
SR = assay: Growth inhibition of human SR cells after 48 hrs by sulforhodamine B assay; assay type: functional; method in brief: as §2
EKVX = assay: Growth inhibition of human EKVX cells after 48 hrs by sulforhodamine B assay; assay type: functional; method in brief: as §1
ACHN = assay: Growth inhibition of human ACHN cells after 48 hrs by sulforhodamine B assay; assay type: functional; method in brief: as §1
TK-10 = assay: Growth inhibition of human TK10 cells after 48 hrs by sulforhodamine B assay; assay type: functional; conditions: TK-10, 48 h; method in brief: as §2
[1] = Growth inhibition of human […] cells after 48 hrs by sulforhodamine B assay; assay type: functional; method in brief: as §1
A549 = assay: Growth inhibition of human A549 cells after 48 hrs by sulforhodamine B assay; assay type: functional; conditions: A549, 48 h; method in brief: as §1
HT-29 = assay: Growth inhibition of human HT-29 cells after 48 hrs by sulforhodamine B assay; assay type: functional; conditions: HT-29, 48 h; method in brief: as §1
MT4 = assay: Antiproliferative activity against human MT4 cells assessed as reduction of growth by MTT assay; assay type: functional, cell-based
Method in brief: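 MT-4 lymphoblastoid T cells (ATCC) in RPMI 1640 with 10% FCS, penicillin/streptomycin, checked for mycoplasma. 1 × 10⁴ mock-infected cells per well with serial dilutions from a 100 mM DMSO stock. Incubated 4 days at 37 °C, viable cells counted by MTT. IC50 versus untreated controls by linear regression. Mean of three separate experiments.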

SF-295 = assay: Growth inhibition of human SF295 cells after 48 hrs by sulforhodamine B assay; assay type: functional; conditions: SF-295, 48 h; method in brief: as §1
MDA-MB-231 = assay: Growth inhibition of human MDA-MB-231 cells after 48 hrs by sulforhodamine B assay; assay type: functional; conditions: MDA-MB-231, 48 h; method in brief: as §1
CAKI-1 = assay: Growth inhibition of human Caki1 cells after 48 hrs by sulforhodamine B assay; assay type: functional; conditions: CAKI-1, 48 h; method in brief: as §1
MOLT-4 = assay: Growth inhibition of human MOLT4 cells after 48 hrs by sulforhodamine B assay; assay type: functional; conditions: MOLT-4, 48 h; method in brief: as §1

CC(=O)/C(=C/N1CCN(C(=O)c2ccco2)C1=S)C(=O)c1ccccc1
GI50 (OVCAR-3): 17.2 µM
GI50 (HOP-62): 11.7 µM
GI50 (DU-145): 11 µM
GI50 (SF-539): 1.1 µM
GI50 (MCF7): 1.3 µM
GI50 (IGROV-1): 10.9 µM
GI50 (BT-549): 5.6 µM
GI50 (HCT-15): 4.7 µM
GI50 (SF-268): 10.7 µM
GI50 (SW-620): 6.1 µM
GI50 (UACC-62): 7.3 µM
GI50 (M14): 6.3 µM
GI50 (OVCAR-4): 20.1 µM
GI50 (KM12): 8.4 µM
GI50 (PC-3): 17.1 µM
GI50 (LOX IMVI): 8.9 µM
GI50 (K562): 6.7 µM
GI50 (U-251): 13.4 µM
GI50 (MDA-MB-435): 10.7 µM
GI50 (NCI-H322M): 27.9 µM
GI50 (SNB-75): 10.9 µM
GI50 (OVCAR-8): 8.8 µM
GI50 (HL-60(TB)): 8.2 µM
GI50 (HOP-92): 11.1 µM
GI50 (SK-MEL-5): 8.1 µM
GI50 (UO-31): 8.8 µM
GI50 (786-0): 11.2 µM
GI50 (COLO 205): 16.5 µM
GI50 (SK-MEL-28): 28 µM
GI50 (Malme-3M): 9.3 µM
GI50 (T47D): 4.3 µM
GI50 (HCT-116): 6.4 µM
GI50 (SK-OV-3): 17.5 µM
GI50 (SNB-19): 16.3 µM
GI50 (NCI-H460): 7 µM
GI50 (SN12C): 7.7 µM
GI50 (SR): 2.7 µM
GI50 (EKVX): 7.9 µM
GI50 (ACHN): 6.9 µM
GI50 (TK-10): 10.6 µM
GI50 [1]: 3.8 µM
GI50 (A549): 10.8 µM
GI50 (HT-29): 16.9 µM
IC50 (MT4): 5 µM
GI50 (SF-295): 19.3 µM
GI50 (MDA-MB-231): 9.5 µM
GI50 (CAKI-1): 9.3 µM
GI50 (MOLT-4): 15.9 µM
